According to ChEMBL document CHEMBL4373733, “Reinvestigating the synthesis and efficacy of small benzimidazole derivatives as presequence protease enhancers” (Eur J Med Chem, 2019):
One block for each molecule: values may come before it. Active and inactive are the calls of the source. The calls are words filed in the database; no cut-off is given here.

Key:
[1] = biological target: T1, Presequence protease, mitochondrial (Homo sapiens) (UniProt Q5JRX3); assay: Agonist activity at recombinant human N-terminal His6-tagged PreP expressed in Escherichia coli expression system assessed as increase in degradation of substrate V at 0.0001 to 10 uM measured every 30 sec for 10 mins by fluorometry
T1 sequence (whole entry): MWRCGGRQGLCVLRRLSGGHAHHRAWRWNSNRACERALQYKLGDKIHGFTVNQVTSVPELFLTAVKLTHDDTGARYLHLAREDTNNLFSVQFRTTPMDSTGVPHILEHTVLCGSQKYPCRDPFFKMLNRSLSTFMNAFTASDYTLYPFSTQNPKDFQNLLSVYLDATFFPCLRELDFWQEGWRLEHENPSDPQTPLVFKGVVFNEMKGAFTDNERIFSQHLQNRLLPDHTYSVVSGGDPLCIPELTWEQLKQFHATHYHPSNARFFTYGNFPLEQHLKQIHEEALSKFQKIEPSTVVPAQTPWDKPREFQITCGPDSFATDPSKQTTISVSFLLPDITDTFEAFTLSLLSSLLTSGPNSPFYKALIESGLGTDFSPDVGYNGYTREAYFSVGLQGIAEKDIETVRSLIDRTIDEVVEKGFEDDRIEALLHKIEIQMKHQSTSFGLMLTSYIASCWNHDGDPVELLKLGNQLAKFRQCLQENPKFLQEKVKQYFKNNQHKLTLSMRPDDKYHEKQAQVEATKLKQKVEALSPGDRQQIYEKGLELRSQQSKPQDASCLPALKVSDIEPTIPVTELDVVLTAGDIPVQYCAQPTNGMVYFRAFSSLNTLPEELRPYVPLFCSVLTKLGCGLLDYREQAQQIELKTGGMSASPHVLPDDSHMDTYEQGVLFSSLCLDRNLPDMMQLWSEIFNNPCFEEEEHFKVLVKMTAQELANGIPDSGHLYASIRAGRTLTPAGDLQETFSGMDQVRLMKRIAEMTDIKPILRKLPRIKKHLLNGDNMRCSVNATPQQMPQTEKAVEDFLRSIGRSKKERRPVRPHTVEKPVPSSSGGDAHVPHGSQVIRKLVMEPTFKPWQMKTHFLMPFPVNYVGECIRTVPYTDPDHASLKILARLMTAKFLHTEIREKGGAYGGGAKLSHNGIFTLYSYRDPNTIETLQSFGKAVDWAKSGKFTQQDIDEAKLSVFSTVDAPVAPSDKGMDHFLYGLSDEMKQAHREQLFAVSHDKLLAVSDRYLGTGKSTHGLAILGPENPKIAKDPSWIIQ
Summary of the method: (§1)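 hPreP expressed in E. coli at 25 °C (300μM IPTG, 16 h), purified by Ni-NTA, Source Q and Superdex 200, stored at −80 °C. Reaction: 0.1 μg (or 1 μg) hPreP in 20 mM HEPES pH 8.0, 10 mM MgCl₂, with substrate V (0.1 or 1.4 μg), 200 or 250 μl, room temperature (24–26 °C) or 37 °C. Fluorescence ex 320/em 405 nm. Degradation rate averaged over four independent experiments, mean ± SD.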

[2] = substrate: Nc1ccc([N+](=O)[O-])cc1/N=C/c1cc(Br)ccc1O; assay: (§2) Agonist activity at recombinant human N-terminal His6-tagged PreP expressed in Escherichia coli expression system assessed as increase in degradation of substrate V by measuring catalytic rate at 0.1 uM measured every 30 sec for 10 mins by fluorometry (reference value: 1.4 +/- 0.1 /min); summary of the method: as §1
[3] = substrate: O=[N+]([O-])c1ccc2nc(-c3cc(Br)ccc3O)n(Cc3cc(Br)ccc3O)c2c1; assay: as §2; summary of the method: as §1
[4] = substrate: O=[N+]([O-])c1ccc2nc(-c3cc(Br)ccc3O)n(Cc3cc(Br)ccc3O)c2c1; assay: Agonist activity at recombinant human N-terminal His6-tagged PreP expressed in Escherichia coli expression system assessed as increase in degradation of substrate V by measuring catalytic rate at 10 uM measured every 30 sec for 10 mins by fluorometry (reference value: 1.4 +/- 0.1 /min); summary of the method: as §1
[5] = biological target: Presequence protease, mitochondrial (Homo sapiens) (UniProt Q5JRX3); assay: Agonist activity at recombinant human N-terminal His6-tagged PreP expressed in Escherichia coli expression system assessed as increase in degradation of substrate V by measuring catalytic rate at 10 uM measured every 30 sec for 10 mins by fluorometry (reference value: 1.4 +/- 0.1 /min)
[6] = substrate: Nc1ccc([N+](=O)[O-])cc1/N=C/c1cc(Br)ccc1O; assay: (§3) Agonist activity at recombinant human N-terminal His6-tagged PreP expressed in Escherichia coli expression system assessed as increase in degradation of substrate V by measuring catalytic rate at 0.01 uM measured every 30 sec for 10 mins by fluorometry (reference value: 1.4 +/- 0.1 /min); summary of the method: as §1
[7] = substrate: O=[N+]([O-])c1ccc2nc(-c3cc(Br)ccc3O)n(Cc3cc(Br)ccc3O)c2c1; assay: as §3; summary of the method: as §1
[8] = substrate: Nc1ccc([N+](=O)[O-])cc1/N=C/c1cc(Br)ccc1O; assay: (§4) Agonist activity at recombinant human N-terminal His6-tagged PreP expressed in Escherichia coli expression system assessed as increase in degradation of substrate V by measuring catalytic rate at 1 uM measured every 30 sec for 10 mins by fluorometry (reference value: 1.4 +/- 0.1 /min); summary of the method: as §1
[9] = substrate: O=[N+]([O-])c1ccc2nc(-c3cc(Br)ccc3O)n(Cc3cc(Br)ccc3O)c2c1; assay: as §4; summary of the method: as §1

- Activity [1]: inactive
Molecule: O=[N+]([O-])c1ccc2nc(-c3cc(Br)ccc3O)n(Cc3cc(Br)ccc3O)c2c1

- Activity [1]: inactive
Molecule: Nc1ccc([N+](=O)[O-])cc1/N=C/c1cc(Br)ccc1O

- Activity [1]: inactive
Molecule: O=[N+]([O-])c1ccc2[nH]c(-c3cc(Br)ccc3O)nc2c1

B1: Presequence protease, mitochondrial (Homo sapiens), Q5JRX3 (protein)
chain: MWRCGGRQGLCVLRRLSGGHAHHRAWRWNSNRACERALQYKLGDKIHGFTVNQVTSVPELFLTAVKLTHDDTGARYLHLAREDTNNLFSVQFRTTPMDSTGVPHILEHTVLCGSQKYPCRDPFFKMLNRSLSTFMNAFTASDYTLYPFSTQNPKDFQNLLSVYLDATFFPCLRELDFWQEGWRLEHENPSDPQTPLVFKGVVFNEMKGAFTDNERIFSQHLQNRLLPDHTYSVVSGGDPLCIPELTWEQLKQFHATHYHPSNARFFTYGNFPLEQHLKQIHEEALSKFQKIEPSTVVPAQTPWDKPREFQITCGPDSFATDPSKQTTISVSFLLPDITDTFEAFTLSLLSSLLTSGPNSPFYKALIESGLGTDFSPDVGYNGYTREAYFSVGLQGIAEKDIETVRSLIDRTIDEVVEKGFEDDRIEALLHKIEIQMKHQSTSFGLMLTSYIASCWNHDGDPVELLKLGNQLAKFRQCLQENPKFLQEKVKQYFKNNQHKLTLSMRPDDKYHEKQAQVEATKLKQKVEALSPGDRQQIYEKGLELRSQQSKPQDASCLPALKVSDIEPTIPVTELDVVLTAGDIPVQYCAQPTNGMVYFRAFSSLNTLPEELRPYVPLFCSVLTKLGCGLLDYREQAQQIELKTGGMSASPHVLPDDSHMDTYEQGVLFSSLCLDRNLPDMMQLWSEIFNNPCFEEEEHFKVLVKMTAQELANGIPDSGHLYASIRAGRTLTPAGDLQETFSGMDQVRLMKRIAEMTDIKPILRKLPRIKKHLLNGDNMRCSVNATPQQMPQTEKAVEDFLRSIGRSKKERRPVRPHTVEKPVPSSSGGDAHVPHGSQVIRKLVMEPTFKPWQMKTHFLMPFPVNYVGECIRTVPYTDPDHASLKILARLMTAKFLHTEIREKGGAYGGGAKLSHNGIFTLYSYRDPNTIETLQSFGKAVDWAKSGKFTQQDIDEAKLSVFSTVDAPVAPSDKGMDHFLYGLSDEMKQAHREQLFAVSHDKLLAVSDRYLGTGKSTHGLAILGPENPKIAKDPSWIIQ
- kcat [2]: 0.02 s⁻¹
- kcat [3]: 0.02 s⁻¹
- kcat [4]: 0.0233 s⁻¹
- kcat [5]: 0.0217 s⁻¹
- kcat [6]: 0.0233 s⁻¹
- kcat [7]: 0.0183 s⁻¹
- kcat [8]: 0.0217 s⁻¹
- kcat [9]: 0.0217 s⁻¹
